High-throughput results: PubChem BioAssay, The Scripps Research Institute Molecular Screening Center
Shown are actives, neighbours in structure and some others; about 4.6% of the full set was active somewhere.
TAAR1 ag – human TAAR1 agonists, primary screen, Fluo-8 calcium fluorescence, CHO RD-HGA16 cells; activation, % at 3 µM; vehicle wells 0%, saturating PEA agonist 100%; AID 624467, 2012; actives 0.99% (n = 360,000); Trace amine-associated receptor 1 (Homo sapiens), Q96RJ0;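 active = activation above the mean activation of all test compounds in the run plus 3 SD, cut at about 38% in these data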
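Assay system: CHO-derived RD-HGA16 cells with stable Gα16 and human TAAR1; timing: 17-24 h seeding, 75 min 37 °C dye, 30 min RT; read-out: % activation from peak over basal fluorescence ratio, DMSO-to-PEA scaled; measured by: kinetic Fluo-8 calcium fluorescence; benchmarks: low control DMSO, high control PEA (EC100); doses: 3 µM single concentration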
OX1R antag-1 – OX1R (HCRTR1) antagonists, primary screen, fluorescence, CHO/OX1R cells, Fluo-8 calcium, orexin A; AID 434989, 2010; Fluo-8 calcium fluorescence; actives 0.43% (n = 330,000); inhibition, % at 5 µM; Orexin/Hypocretin receptor type 1 (Homo sapiens), O43613;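 active = inhibition above its plate's threshold, mean inhibition of all tested compounds on the plate plus 3 SD, cut at about 37% in these data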;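 note: 0% = orexin A challenge wells and 100% = SB-334867-A antagonist wells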
Target sequence (O43613 whole entry, looked up): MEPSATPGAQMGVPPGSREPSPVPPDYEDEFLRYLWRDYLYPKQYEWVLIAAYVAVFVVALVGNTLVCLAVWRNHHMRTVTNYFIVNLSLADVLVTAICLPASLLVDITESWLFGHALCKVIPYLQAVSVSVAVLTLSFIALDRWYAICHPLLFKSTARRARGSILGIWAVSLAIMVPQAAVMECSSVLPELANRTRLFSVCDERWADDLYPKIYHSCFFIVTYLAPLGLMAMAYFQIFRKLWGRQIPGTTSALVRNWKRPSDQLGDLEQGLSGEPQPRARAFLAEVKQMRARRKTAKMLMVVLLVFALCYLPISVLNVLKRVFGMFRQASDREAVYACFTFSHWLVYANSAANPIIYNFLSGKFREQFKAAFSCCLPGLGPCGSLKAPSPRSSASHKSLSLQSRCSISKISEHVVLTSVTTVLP
OX1R antag-2 – antagonists of human orexin 1 receptor (OX1R); inhibition, % at 6.6 µM; AID 485270, 2010; Orexin/Hypocretin receptor type 1 (Homo sapiens), O43613; actives 1.8% (n = 330,000); OX1R-expressing cells, FRET antagonist read-out; in the data active = inhibition mostly above about 38%, no sharp cut-off; inactive = mostly below about 40%;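 note: 0% = agonist challenge alone and 100% = reference antagonist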
GPR7 antag – GPR7 receptor antagonists, primary screen, cell-based, fluorescence, single concentration | Neuropeptides B/W receptor type 1 (Homo sapiens), P48145 | GPR7-expressing cells, fluorescence antagonist assay | inhibition, % at 4.4 µM | actives 1.1% (n = 290,000) | AID 1861, 2009; in the data active = inhibition above about 16%, passing the limit was not always enough;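 note: cells stimulated with the agonist NPW; 0% = agonist with vehicle and 100% = vehicle without agonist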
CHO parental Ca – ATP-evoked calcium signal inhibitors, parental CHO, primary screen, counter-screen for OX1R antagonist project, cell-based, fluorescence, Fluo-8 calcium dye; parental CHO-K1, ATP-induced calcium, Fluo-8 fluorescence; inhibition, % at 5.6 µM; actives 0.63% (n = 330,000);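 active = inhibition above that plate's mean sample inhibition plus 3 SD, cut at about 26% in these data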;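 note: 0% = ATP-challenged DMSO wells and 100% = DMSO wells without ATP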
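Assay system – parental CHO cells · Reagent – ATP stimulus · Detection – intracellular calcium via Fluo-8 no-wash fluorescent dye · Evaluation – percent inhibition of ATP-evoked calcium rise, normalized to controls · Controls – ATP wells versus no-ATP DMSO wells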
TAAR1 antag – human TAAR1 antagonists, primary screen, Fluo-8 calcium fluorescence, CHO RD-HGA16 cells; Trace amine-associated receptor 1 (Homo sapiens), Q96RJ0; antagonist; inhibition, % at 3 µM; actives 1.5% (n = 360,000); AID 624466, 2012;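 active = inhibition above a per-plate cutoff, the mean inhibition of test compounds on that plate plus 3 SD, cut at about 49% in these data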;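 note: 0% = DMSO plus EC80 beta-PEA response and 100% = DMSO alone without agonist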
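Assay system: RD-HGA16 CHO cells with stable hTAAR1 and Gα16 / Reagent: EC80 β-phenethylamine stimulus / Doses: 3 µM, single point / Timing: dye loading 75 min at 37 °C, then 30 min room temperature / Measured by: Fluo-8 intracellular calcium dye fluorescence, real-time kinetic reads / Controls: vehicle wells and EC80 agonist wells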
nonsel antag count – nonselective antagonists in TAAR1 counter-screen cells, counter-screen for hTAAR1 antagonist project, cell-based, fluorescence, calcium; shares compounds with TAAR1 antag; counterscreen cell line, antagonist mode; inhibition, % at 3 µM; actives 77% (n = 2,400); in the data active = inhibition above about 22%;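 note: CHO-Ga16 host cells stimulated with ATP at an EC80 level; 0% = agonist EC80 plus vehicle and 100% = vehicle without agonist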
TAAR1 antag conf – human TAAR1 antagonists, retest of hits, confirmation, cell-based, fluorescence; actives 40% (n = 2,400); shares compounds with TAAR1 antag; AID 651785, 2012; TAAR1-expressing cells, fluorescence antagonist read-out; inhibition, % at 3 µM; in the data active = inhibition above about 49%;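 note: CHO-Ga16 host cells challenged with agonist PEA near its EC80; 0% = agonist at EC80 plus vehicle and 100% = vehicle with no agonist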
Ga16 nonsel ag – calcium activation in Ga16-expressing cells, counter-screen for TAAR1 antagonist project, cell-based, fluorescence. agonist counterscreen. shares compounds with TAAR1 antag. actives 18% (n = 2,400). AID 651953, 2012. activation, % at 3 µM; in the data active = activation above about 12%;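 note: 0% = vehicle wells and 100% = saturating stimulus response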
TAAR1 ag count – TAAR1 activation by candidate antagonists – cell-based, fluorescence, counter-screen for TAAR1 antagonist project | shares compounds with TAAR1 antag | hTAAR1 cell line, agonist mode | activation, % at 3 µM | actives 2% (n = 2,400) | AID 651955, 2012; in the data active = activation above about 37%;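 note: CHO cells stably expressing TAAR1 with calcium dye readout; 0% = DMSO vehicle and 100% = full agonist response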
Numbers without * were called inactive; · = no result shown; ! = not active in a repeat.

SMILES	TAAR1 ag	OX1R antag-1	OX1R antag-2	GPR7 antag	CHO parental Ca	TAAR1 antag	nonsel antag count	TAAR1 antag conf	Ga16 nonsel ag	TAAR1 ag count
CCOC(=O)c1cc(OC(=O)Cc2ccc(OC)c(S(=O)(=O)N3CCOCC3)c2)cc(C(=O)OCC)c1	1.9	·	·	·	·	2.6	·	·	·	·
Cc1cccn2c(=O)c3cc(C(=O)NCc4ccc(F)cc4)c(=N)n(CC4CCCO4)c3nc12 (stereo not drawn)	3.1	-16.7	22.5	-4.9	-14.2	-26.0	·	·	·	·
CNC(=O)c1ccsc1NC(=O)C1CCN(S(=O)(=O)c2ccc(Cl)s2)CC1	11.8	-20.1	5.4	·	-8.3	58.2*	29.1*	47.4	15.1*	29.6
CC1CCCC(CC(N)=O)CC1 (stereo not drawn)	0.5	·	·	·	·	-1.2	·	·	·	·
CC(=O)c1cccc(NC(=O)c2cc(-c3ccco3)nc3ccccc23)c1	13.5	-19.1	15.8	-0.3	-15.0	62.8*	30.7*	49.7*	6.7	7.1
COc1ccccc1OCC(=O)Nc1cccc(-c2nc3ccccc3o2)c1	7.5	-29.2	30.6	-15.9	-14.9	65.6*	33.4*	45.9	4.0	5.8
O=C(Nc1cccc(-c2cnc3ccccc3n2)c1)c1cccc(NC(=O)c2ccco2)c1	19.3	6.1	49.4*	-5.8	-5.2	74.3*	39.1*	63.4*	12.1*	9.7
Nc1ccc(-c2nc3cc([N+](=O)[O-])ccc3o2)cc1	4.8	-21.9	9.4	1.5	-5.8	55.5*	20.1	19.1	2.6	-2.7
COC(=O)C[C@H]1CC[C@H](NC(=O)Nc2ccccc2OC)[C@@H](CO)O1	1.6	·	·	·	·	4.7	·	·	·	·
Cc1ccc(NS(=O)(=O)c2ccc3c(c2)CCC(=O)N3)cc1C	2.9	-18.8	22.3	-5.3	9.6	103.1*!	5.0	7.1	1.9	4.5
CCOC(=O)[C@]12CCCC=C1N(Cc1ccccc1)C(=O)[C@H](CC(=O)NCC1CCCCC1)C2	-0.8	·	·	·	·	1.0	·	·	·	·
O=C(O)c1cccc(NC2=C(N3CCOCC3)C(=O)c3ccccc3C2=O)c1	0.5	11.6	23.6	-17.5	2.8	2.6	·	·	·	·
O=C(Nc1ccc2ccccc2c1)c1cnccn1	3.7	13.7	2.3	-11.3	-13.4	2.3	·	·	·	·
O=c1c2ccccc2nnn1Cc1ccco1	0.8	·	·	·	·	-9.8	·	·	·	·
C=CC[C@@H](CC(=O)OC(C)(C)C)C(=O)OC[C@H]1CCCN1C(=O)[C@@H](CC=C)CC(=O)N[C@H](CO)Cc1ccccc1	17.4	-3.7	10.6	·	-15.0	60.9*	35.6*	43.1	7.6	7.0
CN(C(=O)c1ccc2c(c1)SC1=NS(=O)(=O)CCN12)C(c1ccccc1)c1ccccc1	20.6	-17.5	12.4	-8.2	-12.6	69.5*	30.7*	53.2*	8.0	9.4
O=C(NCCN1CCOCC1)c1cc([N+](=O)[O-])ccc1Cl	-0.3	-12.8	23.2	-12.7	-5.0	2.9	·	·	·	·
CCc1nc(N)nc(N)c1-c1ccc(NCCN)c([N+](=O)[O-])c1	12.7	·	·	·	·	-4.2	·	·	·	·
O=C(O)c1cccc(NC(=O)c2cn(-c3ccccc3)nc2-c2cc3ccccc3o2)c1	11.9	19.4	16.3	-4.1	17.6	63.7*	38.7*	42.2	6.4	4.5
COc1ccc(C(=O)OCC(=O)NC2CCCCCCC2)cc1OC	8.8	6.3	1.7	·	-18.8	-13.5	·	·	·	·
O=C(CNC(=O)c1nc[nH]c1C(=O)NCc1ccccc1)OCc1ccccc1	16.0	-19.0	37.3	-5.9	-17.8	66.5*	37.2*	56.5*	5.5	7.0
COC(=O)N/N=C/c1ccc(-c2ccc(C)c(Cl)c2)o1	-1.0	-23.7	7.8	-4.5	-5.5	-7.7	·	·	·	·
O=C(Nc1cccc(S(=O)(=O)NC2=NCCCCC2)c1)c1cc(-c2ccco2)nc2ccccc12	12.6	-10.7	7.7	-8.5	-6.1	50.9*	30.3*	46.4	7.9	5.8
CCCCOCCCNC(=O)C[C@H]1C[C@@]2(C(=O)OC)C(=C[C@H](C3CCCC3)O[C@@H]2C)N(Cc2ccccc2)C1=O	-1.9	·	·	·	·	-31.0	·	·	·	·
Cc1ccc(C)c2[nH]c(=O)c(CCNC(=O)c3cc4ccccc4o3)cc12	6.5	-30.0	18.5	-5.3	-21.9	48.8*	24.1*	25.4	7.2	3.4
COC(=O)c1cc2c(c3c4ccccc4n(S(=O)(=O)c4ccccc4)c13)C(=O)N(Cc1ccco1)C2	-0.4	·	·	·	·	3.1	·	·	·	·
O=c1c2ccccc2nc(/C=C/c2cc(Br)ccc2O)n1CCCO	13.0	9.5	6.9	-1.1	-12.2	57.8*	12.7	19.8	5.6	10.7
